Assay outcomes deposited in PubChem by several laboratories.
Rows were chosen to be rich in hits. Some 4.1% of all compounds tested hit in one or more screens of this group.
hERG protect: hERG rescue from dofetilide block, primary screen, cell-based, CHO-hERG, FluxOR thallium flux, dofetilide IC70; hit rate 0.51% among 310,000; dofetilide IC70 present; activation (rescue from dofetilide block), less the hit threshold, % at 10 µM;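 active means activation above the mean of controls blocked by dofetilide plus 5 SD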;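 further: thallium influx through hERG after potassium depolarization seen as dye fluorescence rise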
KCNQ1 pot: potentiators or activators of KCNQ1 channel, primary screen, cell-based, thallium flux, high-throughput; Potassium voltage-gated channel subfamily KQT member 1 (Homo sapiens), P51787; CHO-K1 KCNQ1, thallium flux FluxOR fluorescence; hits give high values; B-score at 10 µM; hit rate 0.35% among 310,000; AID 2648, 2010;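 active means fluorescence ratio B-score, a plate-corrected score, at least three library SD, with initial intensity B-score within 5 SD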
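assay system = KCNQ1-transfected CHO-K1 cells | medium = assay buffer with matched DMSO | probe or stimulus = depolarizing K+/Tl+ stimulus, K2SO4 and Tl2SO4 each 12.5 mM in 5x stock | dosing = single dose | incubation = dye 90 min, compound 20 min, room temperature | detection = kinetic FluxOR fluorescence, 10 s baseline plus 110 s post-stimulus | evaluation = ratio B score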
KCNQ1 inh: inhibitors of human KCNQ1 channel, primary screen, cell-based, thallium flux, high-throughput; AID 2642, 2010; CHO-K1 KCNQ1, FluxOR thallium flux fluorescence; hits give high values; hit rate 1.3% among 310,000; Potassium voltage-gated channel subfamily KQT member 1 (Homo sapiens), P51787; B-score at 10 µM;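 active means compounds whose thallium flux B-score, printed positive for inhibition, exceeds three library SD while starting fluorescence stays within three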;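 further: channel opened by potassium depolarization with thallium stimulus after 20 min compound exposure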
KCC2 mod: KCC2 cotransporter modulators, thallium flux, primary screen, cell-based, HEK293 KCC2, FluoZin-2 fluorescence, MLSMR; Solute carrier family 12 member 5 (Homo sapiens), Q9H2X9; KCC2 cells, thallium flux FluoZin-2 fluorescence; B-score of Tl+ flux slope (higher = more flux/activation; lower = inhibition) at 10 µM; hit rate 2.2% among 190,000; AID 1456, 2008;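 active means thallium flux slope and its plate-corrected score both differing from the plate sample mean at a set confidence after two filtering rounds, in either direction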;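 further: slope of fluorescence scaled to starting intensity during 10 to 20 s after thallium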
KCNK3 block: human KCNK3 channel inhibitors, primary screen, CHO cells, FluxOR thallium flux, B-score; Potassium channel subfamily K member 3 (Homo sapiens), O14649; hit rate 0.84% among 340,000; B-score at 10 µM; FluxOR fluorescence; hits give low values; AID 602410, 2012;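 active means B-score under library mean minus 4 SD, starting fluorescence ratio at most library mean plus 5 SD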;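 further: more negative B-score means stronger inhibition of thallium flux through KCNK3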
Target sequence (O14649 whole entry, looked up): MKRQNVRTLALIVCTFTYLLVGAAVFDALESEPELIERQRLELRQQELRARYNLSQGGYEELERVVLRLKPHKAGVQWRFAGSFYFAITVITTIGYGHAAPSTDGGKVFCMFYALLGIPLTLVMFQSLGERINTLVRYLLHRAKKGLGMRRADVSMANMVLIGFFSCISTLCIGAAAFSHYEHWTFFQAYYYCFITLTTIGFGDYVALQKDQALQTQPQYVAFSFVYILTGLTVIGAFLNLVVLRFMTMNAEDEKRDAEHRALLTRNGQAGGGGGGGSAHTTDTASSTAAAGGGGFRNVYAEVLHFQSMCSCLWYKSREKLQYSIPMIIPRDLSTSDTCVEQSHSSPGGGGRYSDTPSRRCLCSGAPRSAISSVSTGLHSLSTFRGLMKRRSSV
KCNK9 block: KCNK9 potassium channel inhibitors, primary screen, HEK293 cells, thallium flux | FluxOR thallium flux fluorescence; hits give low values | B-score at 10 µM | AID 488922, 2010 | hit rate 1.2% among 310,000;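 active means ratio B-score over 3 SD below the library mean, with starting fluorescence within 5 SD of its mean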;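 further: negative B-score means less thallium flux so channel inhibition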
Target sequence (Q9NPC2 whole entry, looked up): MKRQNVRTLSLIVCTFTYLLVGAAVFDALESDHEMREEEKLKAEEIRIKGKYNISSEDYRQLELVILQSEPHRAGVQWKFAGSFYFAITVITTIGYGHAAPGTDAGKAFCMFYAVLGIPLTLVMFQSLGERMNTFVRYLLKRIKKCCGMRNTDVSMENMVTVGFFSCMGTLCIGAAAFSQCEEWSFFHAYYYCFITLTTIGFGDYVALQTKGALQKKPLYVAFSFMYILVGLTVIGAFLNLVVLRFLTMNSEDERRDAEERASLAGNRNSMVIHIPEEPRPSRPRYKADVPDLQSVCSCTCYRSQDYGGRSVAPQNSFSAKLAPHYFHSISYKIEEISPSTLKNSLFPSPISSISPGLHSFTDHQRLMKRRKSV
KCC2 secondary: KCC2 modulators in sodium-free buffer, confirmation, cell-based, HEK293 KCC2, thallium flux, secondary assay. AID 1713, 2009. FluoZin2 fluorescence; hits give high values. shares compounds with KCC2 mod. hit rate 15% among 3,700. normalised thallium flux (F/F0 slope) at 10 µM;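 active means thallium flux slope above the same plate's solvent-only control mean plus 3 SD; inconclusive means the two replicate wells disagree; inactive means no significant difference from solvent-only control wells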
KCC2 bumet counter: thallium flux persisting under bumetanide in KCC2 cells, confirmation, counter-screen for KCC2 modulator project, cell-based, HEK293 KCC2, FluoZin2, secondary assay 3; hit rate 49% among 3,700; HEK293-KCC2 + bumetanide/ouabain; hits give high values; shares compounds with KCC2 mod; normalized thallium flux at 10 µM;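 active means thallium entry rate above the same plate's blocked-transporter control wells by more than 3 SD; inconclusive means the two repeat wells disagree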;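 further: raw slope of fluorescence over initial fluorescence between 10 and 20 s after thallium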
KCC2 sec2: KCC2 modulators without ouabain present, confirmation, cell-based, HEK293 KCC2, thallium flux, FluoZin2, secondary assay 2 | thallium flux FluoZin2 fluorescence; actives lie on both sides; F/F0 rise rate, 10–20 s post-thallium | normalized thallium flux at 10 µM | hit rate 23% among 3,700 | shares compounds with KCC2 mod;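 active means thallium flux slope more than 3 SD above or below the plate's solvent-only control mean, mostly below; inconclusive means the two repeat wells disagreed; inactive means no significant shift from solvent-only controls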
HEK counter1: thallium flux modulation in parental HEK cells, confirmation, counter-screen for KCC2 modulator project, cell-based, counterscreen 1; HEK293 parental cells, thallium flux FluoZin2, ouabain; baseline-ratio fluorescence slope, 10–20 s after thallium; shares compounds with KCC2 mod; hit rate 46% among 3,700; thallium flux rate (normalised fluorescence) at 10 µM; AID 1716, 2009;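 active means thallium flux rate significantly above the same plate's solvent-only control wells, beyond their mean plus 3 SD; inconclusive means the two replicate wells gave conflicting results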
KCC2 retest ouab: KCC2 inhibitors and activators, ouabain retest, confirmation, HEK-KCC2 cells | raw Tl+ flux slope (below DMSO = inhibition, above = activation) at 10 µM | HEK293-KCC2, thallium flux FluoZin2 fluorescence; bidirectional: low = inhibitor, high = activator | shares compounds with KCC2 mod | AID 1717, 2009 | hit rate 48% among 3,700;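 active means thallium flux slope beyond 3 SD from same-plate DMSO control mean in most replicates, usually higher, sometimes lower; inconclusive means repeat tests gave conflicting results; inactive means no significant difference from controls in most replicates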;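 further: slope of initial-normalized fluorescence between seconds 10 and 20 after thallium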
HEK293 Tl flux2: native HEK Tl+ uptake effects, second counter-screen – HEK cells, counterscreen 2, counter-screen for KCC2 modulator project, confirmation. shares compounds with KCC2 mod. HEK293 parental, thallium flux FluoZin-2 fluorescence slope. thallium flux slope at 10 µM. hit rate 33% among 3,700. AID 1718, 2009;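 active means thallium flux slope above the same plate's solvent-control mean plus 3 SD in both duplicate wells; inconclusive means duplicate wells that disagreed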;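 further: run without ouabain in cells lacking the KCC2 cotransporter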
Numbers stand for hits; – = inactive; ? = inconclusive; · = no result given.

SMILES	hERG protect	KCNQ1 pot	KCNQ1 inh	KCC2 mod	KCNK3 block	KCNK9 block	KCC2 secondary	KCC2 bumet counter	KCC2 sec2	HEK counter1	KCC2 retest ouab	HEK293 Tl flux2
CCOC(=O)C1=C(COC(=O)CNS(=O)(=O)c2c(F)cc(F)cc2Br)NC(=O)NC1C (stereo not given)	·	·	·	·	–	·	·	·	·	·	·	·
Cc1cc(SCC(N)=O)nc(SCC(=O)c2ccccc2)n1	–	–	–	–	–	–	·	·	·	·	·	·
Cc1ccc(CNC(=O)c2cc(COc3c(F)cccc3F)on2)s1	–	–	–	·	–	–	–	–	–	–	0.015	–
O=C(NNC(=O)c1sccc1-n1cccc1)c1ccc(F)cc1	–	–	–	·	–	–	–	0.0166	–	?	0.0255	–
CCn1c(O)c(N=NC(=O)c2cccs2)c2ccccc21	–	–	–	8.8	–	–	?	0.029	–	0.013	0.027	0.011
Cc1cc(C(=O)NNC(=O)Cc2ccc(Cl)cc2)c(C)o1	–	–	–	·	–	–	·	·	·	·	·	·
O=C(COc1ccccc1)NC(=S)Nc1ccc(Br)cn1	–	22	–	85	–	–	–	0.045	0.048	0.053	0.052	0.041
CCOC(=O)Cc1nnc(NC(=O)C(CC)Sc2nnc3c4ccccc4n(C)c3n2)s1 (stereo not given)	–	–	–	–	–	–	·	·	·	·	·	·
C=CCn1c(CCNC(=O)c2ccccc2F)nnc1SCC(=O)Nc1nc2ccccc2s1	–	–	–	·	–	–	–	–	0.025	–	–	–
Cc1ccc(OCCSc2ncnc3sc(C)c(C)c23)cc1C	–	–	–	·	–	–	0.014	0.042	–	?	?	0.013
O=CNC1c2ccccc2CCc2ccccc21	·	·	·	·	–	·	·	·	·	·	·	·
Cc1ccc(-n2nc3ccc(NC(=O)C(C)C)cc3n2)cc1	–	–	–	–	–	–	·	·	·	·	·	·
CCc1ccccc1NC(=S)N=Nc1c(O)n(C)c2ccc(S(=O)(=O)N3CCOCC3)cc12	–	–	–	11	–	–	0.014	0.086	–	0.031	0.058	0.012
CC(C)[C@H](NC(=O)c1ccc(C(C)(C)C)cc1)C(=O)N1CCN(Cc2ccc3c(c2)OCO3)CC1	·	·	·	·	–	·	·	·	·	·	·	·
O=C(NNc1ccccc1)c1ccccc1	·	·	·	·	–	·	·	·	·	·	·	·
Cc1sc(NC(=S)NC(=O)c2ccco2)c(C#N)c1C	–	–	–	22	–	–	–	0.022	?	0.023	0.03	0.019
C=CCn1c(-c2cccc(OC)c2OC)n[nH]c1=S	–	–	–	–	–	–	·	·	·	·	·	·
CCOc1ccc(C=NNC(=O)c2cccc3ccccc23)cc1OCC	·	·	·	·	–	·	·	·	·	·	·	·
Cc1ccc(S(=O)(=O)Oc2ccccc2/C=C2\SC(=O)NC2=O)cc1	–	–	8	-6	–	–	?	–	0.024	0.0066	0.015	–
CN(C)S(=O)(=O)c1ccc(Cl)c(NC(=O)CN2C(=O)NC3(CCc4ccccc43)C2=O)c1 (stereo not given)	·	·	·	·	–	·	·	·	·	·	·	·
Cc1onc(-c2c(F)cccc2Cl)c1C(=O)NCc1ccccn1	–	–	–	-4.9	–	–	?	?	?	–	–	–
CN(CC(=O)Nc1cccc(F)c1)CC(=O)Nc1ccccc1[N+](=O)[O-]	–	–	–	–	–	–	·	·	·	·	·	·
O=C(NCCO)/C(=C/c1ccc(Br)cc1)NC(=O)c1cccs1	–	–	–	·	–	–	–	–	–	–	–	–
O=C(CCc1nc2ccccc2s1)N1CCN(S(=O)(=O)c2cccs2)CC1	–	–	–	-4.1	–	–	–	–	–	–	–	–
Cc1cccc(NS(=O)(=O)c2ccc(C)c(C(=O)NC3CCN(Cc4ccccc4)CC3)c2)c1	·	·	·	·	–	·	·	·	·	·	·	·
C=CC(=O)Nc1cccc(N(C)c2ccnc(Nc3ccc(N4CCN(C)CC4)cc3)n2)c1	·	·	·	·	–	·	·	·	·	·	·	·
c1cnc2c(SCc3ccc(-c4nnco4)cc3)cccc2c1	–	–	–	-5.7	–	–	–	0.015	–	–	0.021	–
